Data taken from ChEMBL document CHEMBL1129649, “A novel series of (phenoxyalkyl)imidazoles as potent H3-receptor histamine antagonists” (J Med Chem, 1996).

Key:
Histamine H3 receptor = Histamine H3 receptor (Rattus norvegicus, UniProt Q9QYN8); assay: Rat Histamine H3 receptor antagonism determined by [K+] - evoked depolarization-induced release of [3H]histamine from rat cerebral cortex synaptosomes; type: functional, subcellular, Brain
Mus musculus = assay: In vivo evaluation for effect on brain tele-methylhistamine levels in mice; type: functional
In short: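 Male Swiss mice (18-22 g, groups of at least six) fasted 24 h, then dosed orally as salt suspended in 1% methylcellulose (doses as free base, starting at 10 mg/kg). Cerebral cortex taken 90 min later, homogenized in ice-cold 0.4 M perchloric acid; tele-methylhistamine measured by radioimmunoassay. ED50 calculated relative to maximal level produced by 10 mg/kg thioperamide.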

Sequence of Histamine H3 receptor (Q9QYN8 whole entry): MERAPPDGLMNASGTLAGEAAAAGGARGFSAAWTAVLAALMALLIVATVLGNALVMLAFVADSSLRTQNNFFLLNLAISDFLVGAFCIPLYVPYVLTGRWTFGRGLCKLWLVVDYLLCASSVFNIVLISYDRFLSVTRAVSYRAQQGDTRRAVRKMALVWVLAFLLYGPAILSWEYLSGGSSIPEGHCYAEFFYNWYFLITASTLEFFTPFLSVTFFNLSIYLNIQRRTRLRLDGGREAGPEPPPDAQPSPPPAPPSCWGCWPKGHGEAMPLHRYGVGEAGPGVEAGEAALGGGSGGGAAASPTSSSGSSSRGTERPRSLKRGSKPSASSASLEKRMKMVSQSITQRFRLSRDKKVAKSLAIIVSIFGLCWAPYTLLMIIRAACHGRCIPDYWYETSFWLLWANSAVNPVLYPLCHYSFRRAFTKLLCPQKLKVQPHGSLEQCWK

| Ki (Histamine H3 receptor) [µM] | SMILES | ED50 (Mus musculus) [mg/kg] |
| --- | --- | --- |
| 0.338 | O=C(c1ccc(OCCc2cnc[nH]2)cc1)N1CCCCC1 | > 10 |
| 0.054 | O=C(c1ccccc1)c1ccc(OCCc2c[nH]cn2)cc1 | 2.6 |
| 0.021 | Clc1ccc(OCCc2c[nH]cn2)cc1 | 0.78 |
| 0.012 | O=[N+]([O-])c1cccc(OCCc2c[nH]cn2)c1 | 0.9 |
| 0.08 | CCc1ccc(OCCc2cnc[nH]2)cc1 | > 10 |
| 0.0037 | CCC(=O)c1ccc(OCCc2cnc[nH]2)cc1 | 0.95 |
| 0.038 | COc1ccc(OCCc2cnc[nH]2)cc1 | 2.9 |
| 0.029 | O=[N+]([O-])c1ccc(NCCc2c[nH]cn2)nc1 |  |
| > 0.5 | Clc1cc(Cl)cc(OCCc2c[nH]cn2)c1 | > 10 |
| 0.068 | FC(F)(F)c1ccc(OCCc2cnc[nH]2)cc1 | > 10 |
| 0.024 | Brc1ccc(OCCc2c[nH]cn2)cc1 | 2.9 |
| 0.011 | Fc1ccc(OCCCc2cnc[nH]2)cc1 | 4.9 |
| > 0.5 | Fc1c(F)c(F)c(OCCc2c[nH]cn2)c(F)c1F | 10 |
| 0.039 | N#Cc1cccc(OCCc2c[nH]cn2)c1 | 2.9 |
| 0.009 | O=[N+]([O-])c1ccc(SCCc2c[nH]cn2)cc1 | 2.7 |

Second part, the compound before the results:

| SMILES | Ki (Histamine H3 receptor) [µM] | ED50 (Mus musculus) [mg/kg] |
| --- | --- | --- |
| COC(=O)c1ccc(OCCc2c[nH]cn2)cc1 | 0.0051 | > 3 |
| FC(F)(F)c1ccc(OCCCc2c[nH]cn2)cc1 |  | 0.6 |
| O=[N+]([O-])c1ccc(CSCc2c[nH]cn2)cc1 |  | > 10 |
| CCCc1ccc(OCCc2c[nH]cn2)cc1 |  | 1.6 |
| N#Cc1ccc(OCCc2c[nH]cn2)cc1 |  | 1.2 |
| N#Cc1ccccc1OCCc1c[nH]cn1 |  | > 10 |
| N#Cc1ccc(OCCCc2c[nH]cn2)cc1 |  | 0.54 |
| O=[N+]([O-])c1ccc(OCCc2c[nH]cn2)cc1 |  | 0.66 |
| c1ccc2cc(OCCc3c[nH]cn3)ccc2c1 |  | 1.5 |
| O=[N+]([O-])c1ccc(SCCc2c[nH]cn2)nc1 |  | 2.6 |
| CCOC(=O)c1ccc(OCCc2c[nH]cn2)cc1 | 0.006 | > 10 |
| Cc1ccc(OCCc2c[nH]cn2)cc1 |  | 2.3 |
| c1ccc2c(OCCc3c[nH]cn3)cccc2c1 | 0.137 | 3.4 |
| S=C(NC1CCCCC1)N1CCC(c2cnc[nH]2)CC1 [THIOPERAMIDE] |  | 1 |
| CC(=O)c1ccc(OCCc2c[nH]cn2)cc1 |  | 3.2 |
| O=[N+]([O-])c1ccc(NCCc2c[nH]cn2)cc1 |  | 10.7 |
